We go through five compounds from ChEMBL document CHEMBL1800057, “Discovery of dual inducible/neuronal nitric oxide synthase (iNOS/nNOS) inhibitor development candidate 4-((2-cyclobutyl-1H-imidazo[4,5-b]pyrazin-1-yl)methyl)-7,8-difluoroquinolin-2(1H)-one (KD7332) part 2: identification of a novel, potent, and selective series of benzimidazole-quinolinone …” (J Med Chem, 2010).

In general, EC50 refers to the midpoint of the concentration-response curve. In general, half-life refers to how long it takes for the measured level to halve. Broadly, the AUC is the area under the concentration-time curve, a measure of exposure. Higher therefore signals more exposure. For orientation: ED50 means the midpoint of the dose-response relation. The Cmax is the peak of the concentration-time curve.

Each structure is given as a SMILES string.

The target in series [1] is T1, Nitric oxide synthase, inducible (Mus musculus, UniProt P29477).
T1 sequence (P29477 whole entry): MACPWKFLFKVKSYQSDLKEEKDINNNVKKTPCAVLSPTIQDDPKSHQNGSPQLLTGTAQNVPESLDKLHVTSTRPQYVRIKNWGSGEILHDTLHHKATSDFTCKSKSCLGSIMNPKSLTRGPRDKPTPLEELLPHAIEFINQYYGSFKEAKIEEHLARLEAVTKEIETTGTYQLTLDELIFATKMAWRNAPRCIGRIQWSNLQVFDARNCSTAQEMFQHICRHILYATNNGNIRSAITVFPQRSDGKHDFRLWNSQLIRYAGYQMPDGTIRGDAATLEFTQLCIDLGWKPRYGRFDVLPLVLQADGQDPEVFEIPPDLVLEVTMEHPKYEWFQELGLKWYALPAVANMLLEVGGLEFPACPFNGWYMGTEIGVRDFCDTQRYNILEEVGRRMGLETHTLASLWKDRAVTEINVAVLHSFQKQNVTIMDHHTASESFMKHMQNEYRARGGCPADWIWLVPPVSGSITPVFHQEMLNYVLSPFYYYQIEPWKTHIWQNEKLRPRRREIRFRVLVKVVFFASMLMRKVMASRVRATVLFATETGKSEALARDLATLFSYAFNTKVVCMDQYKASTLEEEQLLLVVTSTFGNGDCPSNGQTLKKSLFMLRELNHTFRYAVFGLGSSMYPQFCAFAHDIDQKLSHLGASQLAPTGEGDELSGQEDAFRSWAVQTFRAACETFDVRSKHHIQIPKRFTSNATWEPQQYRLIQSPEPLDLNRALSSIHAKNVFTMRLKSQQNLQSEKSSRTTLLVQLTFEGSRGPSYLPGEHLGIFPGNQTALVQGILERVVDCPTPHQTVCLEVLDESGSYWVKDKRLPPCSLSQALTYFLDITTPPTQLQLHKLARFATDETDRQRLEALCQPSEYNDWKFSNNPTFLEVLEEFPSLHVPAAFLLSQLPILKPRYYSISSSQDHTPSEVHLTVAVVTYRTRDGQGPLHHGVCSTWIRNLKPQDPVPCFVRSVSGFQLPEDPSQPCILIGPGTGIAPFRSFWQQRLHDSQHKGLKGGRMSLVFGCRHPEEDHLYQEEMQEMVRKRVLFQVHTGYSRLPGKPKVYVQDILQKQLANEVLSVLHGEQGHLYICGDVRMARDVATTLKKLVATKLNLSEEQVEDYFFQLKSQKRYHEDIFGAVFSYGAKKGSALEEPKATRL
Put plainly: Inhibition of mouse iNOS expressed in HEK293 cells assessed as inhibition of nitric oxide production after 18 hrs using 2,3-diaminonaphthalene by fluorescence assay. Format: cell-based. In short, it runs like this:
(§1)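 HEK293 cells grown to ~70% confluence in DMEM/10% FBS with pen/strep, transiently transfected with 10 μg human or murine iNOS plasmid plus Fugene 6 for 4 h at 37 °C, 10% CO2. Cells replated at 5e5 cells/mL and dosed with compound at once; 1400W (100 μM final) as positive control. After 18 h, DAN (10 μg/mL final) in HCl (0.1 N final) added for 20 min at room temperature. Fluorescence read after NaOH (0.12 N final).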

Series [2] deals with Nitric oxide synthase 1 (Homo sapiens, UniProt P29475). The experiment in a line: Inhibition of human nNOS expressed in HEK293 cells assessed as inhibition ionomycin induced nitric oxide production incubated for 24 hrs measured after 18 hrs of ionomycin challenge using 2,3-diaminonaphthalene by fluorescence assay. Format: cell-based. The gist of the method: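 HEK293 cells transfected for 4 h at 37 °C with human nNOS (10 μg) or human eNOS (15 μg) plasmid (Fugene 6, 3:1). Cells replated at 5e5 cells/mL and dosed with compound at once; SEITU (100 μM final) as positive control. After 24 h, cells activated with A23187 (83 nM final) for eNOS or ionomycin (30 μM final) for nNOS. NO read 18 h later as nitrite-DAN fluorescence.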

Series [3] addresses Nitric oxide synthase, inducible (Homo sapiens, UniProt P35228). Put plainly: Inhibition of human iNOS expressed in HEK293 cells assessed as inhibition of nitric oxide production after 18 hrs using 2,3-diaminonaphthalene by fluorescence assay. Format: cell-based. In short, it runs like this:
as §1

Series [4] has as its target Cytochrome P450 2C19 (Homo sapiens, UniProt P33261). The experiment in a line: Inhibition of human CYP2C19. It counts as ADME.
Series [5] is described as follows: Half life in mouse at 10 mg/kg, po. It counts as ADME, organism-based. The arrangement: dose 10 mg/kg, route oral. The note with it: in vivo.
A short description of series [6]: Plasma clearance in mouse at 3 mg/kg, iv and 10 mg/kg, po. Format: ADME, organism-based.
For series [7], the target named is Cytochrome P450 3A4 (Homo sapiens, UniProt P08684). Put plainly: Inhibition of human CYP3A4. Format: ADME.
In series [8] the target is T2, Cytochrome P450 1A2 (Homo sapiens, UniProt P05177).
T2 sequence (P05177 whole entry): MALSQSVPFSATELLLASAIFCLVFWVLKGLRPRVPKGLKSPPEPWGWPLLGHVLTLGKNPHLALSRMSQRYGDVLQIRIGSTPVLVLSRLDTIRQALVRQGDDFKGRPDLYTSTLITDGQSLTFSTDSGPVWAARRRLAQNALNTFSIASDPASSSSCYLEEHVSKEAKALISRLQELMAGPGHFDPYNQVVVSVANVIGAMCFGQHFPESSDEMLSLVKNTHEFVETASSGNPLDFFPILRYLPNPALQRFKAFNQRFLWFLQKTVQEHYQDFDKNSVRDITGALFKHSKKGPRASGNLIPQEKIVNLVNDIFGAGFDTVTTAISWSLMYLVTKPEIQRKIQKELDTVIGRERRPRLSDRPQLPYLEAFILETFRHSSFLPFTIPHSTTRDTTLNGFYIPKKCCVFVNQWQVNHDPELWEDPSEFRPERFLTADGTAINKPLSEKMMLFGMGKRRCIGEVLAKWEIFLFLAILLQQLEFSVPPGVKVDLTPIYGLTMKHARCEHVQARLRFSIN
Put plainly: Inhibition of human CYP1A2. It counts as ADME.

Series [9] concerns the target T2, Cytochrome P450 1A2. The experiment in a line: Inhibition of human CYP1A2 at >100uM. Format: ADME.
Series [10] is described as follows: AUC in mouse at 3 mg/kg, iv and 10 mg/kg, po. It counts as ADME, organism-based. The following applies: plasma.
Series [11] addresses Cytochrome P450 2D6 (Homo sapiens, UniProt P10635). The experiment in a line: Inhibition of human CYP2D6 at >100 uM. Format: ADME.
The test system of series [12] is Mus musculus. The experiment in a line: Inhibition of LPS-induced iNOS activation in BALB/c mouse assessed as plasma nitrate levels administered via oral gavage before LPS challenge measured after 6 to 8 hrs using 2,3-diaminonaphthalene by fluorescence assay. Format: functional. The gist of the method: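 Male BALB/c mice dosed by oral gavage (90% PEG/5% Tween 80/5% PVP + 0.5% w/v CMC) immediately before LPS (10 mg/kg ip in 0.9% NaCl). Mice killed at 6 h. EDTA plasma analysed for nitrate and drug levels; nitrite measured by DAN fluorescence.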

The nature of series [13]: Half life in mouse at 3 mg/kg, iv and 10 mg/kg, po. The following applies: in vivo.
Series [14] is described as follows: Volume of distribution at steady state in mouse at 3 mg/kg, iv and 10 mg/kg, po. Format: ADME, organism-based. The note with it: in vivo, read-out: Vdss.
Series [15] in a line: Cmax in mouse at 3 mg/kg, iv and 10 mg/kg, po. The note with it: in vivo. Format: ADME, organism-based.

Nitric oxide synthase 1, sequence (P29475 whole entry): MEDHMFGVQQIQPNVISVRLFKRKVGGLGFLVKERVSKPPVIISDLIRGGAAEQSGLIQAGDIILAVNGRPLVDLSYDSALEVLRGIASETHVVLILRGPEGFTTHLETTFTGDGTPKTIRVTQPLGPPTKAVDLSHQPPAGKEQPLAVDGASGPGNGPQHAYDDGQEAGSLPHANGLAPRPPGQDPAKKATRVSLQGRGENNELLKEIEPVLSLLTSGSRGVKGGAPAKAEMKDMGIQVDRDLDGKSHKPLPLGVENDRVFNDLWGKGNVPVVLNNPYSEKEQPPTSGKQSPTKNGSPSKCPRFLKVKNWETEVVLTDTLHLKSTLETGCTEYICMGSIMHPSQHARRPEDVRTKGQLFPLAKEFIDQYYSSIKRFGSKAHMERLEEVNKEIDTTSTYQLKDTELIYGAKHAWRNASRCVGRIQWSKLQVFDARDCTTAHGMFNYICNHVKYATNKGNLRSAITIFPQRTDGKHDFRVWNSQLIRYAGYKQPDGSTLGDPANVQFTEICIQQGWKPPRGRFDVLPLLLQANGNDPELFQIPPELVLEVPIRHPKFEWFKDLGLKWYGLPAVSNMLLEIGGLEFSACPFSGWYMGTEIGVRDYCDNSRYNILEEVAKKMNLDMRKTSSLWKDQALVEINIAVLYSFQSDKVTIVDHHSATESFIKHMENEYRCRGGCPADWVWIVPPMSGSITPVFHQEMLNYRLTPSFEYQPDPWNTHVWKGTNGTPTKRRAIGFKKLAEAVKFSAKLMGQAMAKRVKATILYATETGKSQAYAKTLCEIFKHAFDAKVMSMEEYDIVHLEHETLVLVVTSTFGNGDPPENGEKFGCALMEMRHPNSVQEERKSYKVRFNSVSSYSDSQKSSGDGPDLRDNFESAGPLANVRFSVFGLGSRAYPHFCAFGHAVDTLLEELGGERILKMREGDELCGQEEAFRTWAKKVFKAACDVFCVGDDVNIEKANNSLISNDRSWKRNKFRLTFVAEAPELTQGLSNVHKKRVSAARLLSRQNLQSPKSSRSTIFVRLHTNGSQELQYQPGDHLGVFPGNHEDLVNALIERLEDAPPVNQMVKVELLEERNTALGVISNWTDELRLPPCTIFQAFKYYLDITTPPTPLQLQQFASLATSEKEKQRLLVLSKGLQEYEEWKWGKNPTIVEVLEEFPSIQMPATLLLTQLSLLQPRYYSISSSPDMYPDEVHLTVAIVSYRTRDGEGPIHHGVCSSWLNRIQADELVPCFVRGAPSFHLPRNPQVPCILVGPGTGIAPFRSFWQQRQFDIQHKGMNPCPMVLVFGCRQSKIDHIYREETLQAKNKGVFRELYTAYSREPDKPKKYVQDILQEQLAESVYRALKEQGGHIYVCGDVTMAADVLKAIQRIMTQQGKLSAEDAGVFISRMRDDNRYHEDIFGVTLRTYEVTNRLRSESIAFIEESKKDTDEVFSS
Cytochrome P450 2D6, sequence (P10635 whole entry): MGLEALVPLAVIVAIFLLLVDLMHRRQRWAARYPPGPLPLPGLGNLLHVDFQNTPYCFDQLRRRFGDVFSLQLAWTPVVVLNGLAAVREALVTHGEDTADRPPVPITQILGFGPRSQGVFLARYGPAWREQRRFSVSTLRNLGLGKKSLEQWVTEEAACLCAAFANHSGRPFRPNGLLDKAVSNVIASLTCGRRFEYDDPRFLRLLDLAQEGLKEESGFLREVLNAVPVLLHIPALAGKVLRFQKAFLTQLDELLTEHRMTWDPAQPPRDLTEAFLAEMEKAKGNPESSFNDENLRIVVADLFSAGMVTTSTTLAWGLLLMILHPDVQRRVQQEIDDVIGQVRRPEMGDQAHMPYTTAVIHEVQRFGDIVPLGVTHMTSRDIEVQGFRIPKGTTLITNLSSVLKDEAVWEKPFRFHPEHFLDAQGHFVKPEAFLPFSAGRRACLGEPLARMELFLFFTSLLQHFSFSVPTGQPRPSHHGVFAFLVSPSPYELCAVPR
Cytochrome P450 3A4, sequence (P08684 whole entry): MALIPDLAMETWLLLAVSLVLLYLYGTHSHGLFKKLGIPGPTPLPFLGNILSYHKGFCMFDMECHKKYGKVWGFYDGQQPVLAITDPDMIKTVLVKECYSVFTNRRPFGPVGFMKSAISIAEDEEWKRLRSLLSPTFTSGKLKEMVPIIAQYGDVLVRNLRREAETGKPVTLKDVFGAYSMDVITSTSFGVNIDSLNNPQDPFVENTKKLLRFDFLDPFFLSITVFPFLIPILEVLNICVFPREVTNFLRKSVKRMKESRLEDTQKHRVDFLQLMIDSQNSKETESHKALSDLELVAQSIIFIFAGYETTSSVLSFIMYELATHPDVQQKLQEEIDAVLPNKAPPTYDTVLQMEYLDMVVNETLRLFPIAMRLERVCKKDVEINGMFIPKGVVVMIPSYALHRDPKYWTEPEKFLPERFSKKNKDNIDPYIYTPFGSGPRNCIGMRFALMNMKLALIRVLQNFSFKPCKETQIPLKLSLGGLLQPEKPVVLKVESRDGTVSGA
Cytochrome P450 2C19, sequence (P33261 whole entry): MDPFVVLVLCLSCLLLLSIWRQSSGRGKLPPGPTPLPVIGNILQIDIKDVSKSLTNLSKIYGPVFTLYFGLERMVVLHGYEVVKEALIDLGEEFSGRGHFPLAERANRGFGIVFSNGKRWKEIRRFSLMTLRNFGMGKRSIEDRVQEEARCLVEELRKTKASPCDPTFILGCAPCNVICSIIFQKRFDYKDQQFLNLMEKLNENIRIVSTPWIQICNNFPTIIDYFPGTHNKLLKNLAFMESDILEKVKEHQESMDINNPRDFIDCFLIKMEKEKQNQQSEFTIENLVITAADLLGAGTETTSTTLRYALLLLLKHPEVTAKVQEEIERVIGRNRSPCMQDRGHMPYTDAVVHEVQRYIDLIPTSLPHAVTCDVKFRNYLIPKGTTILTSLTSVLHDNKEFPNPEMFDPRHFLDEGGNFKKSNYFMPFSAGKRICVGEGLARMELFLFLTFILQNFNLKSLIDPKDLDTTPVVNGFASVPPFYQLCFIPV
Nitric oxide synthase, inducible (Homo sapiens, UniProt P35228), sequence (P35228 whole entry): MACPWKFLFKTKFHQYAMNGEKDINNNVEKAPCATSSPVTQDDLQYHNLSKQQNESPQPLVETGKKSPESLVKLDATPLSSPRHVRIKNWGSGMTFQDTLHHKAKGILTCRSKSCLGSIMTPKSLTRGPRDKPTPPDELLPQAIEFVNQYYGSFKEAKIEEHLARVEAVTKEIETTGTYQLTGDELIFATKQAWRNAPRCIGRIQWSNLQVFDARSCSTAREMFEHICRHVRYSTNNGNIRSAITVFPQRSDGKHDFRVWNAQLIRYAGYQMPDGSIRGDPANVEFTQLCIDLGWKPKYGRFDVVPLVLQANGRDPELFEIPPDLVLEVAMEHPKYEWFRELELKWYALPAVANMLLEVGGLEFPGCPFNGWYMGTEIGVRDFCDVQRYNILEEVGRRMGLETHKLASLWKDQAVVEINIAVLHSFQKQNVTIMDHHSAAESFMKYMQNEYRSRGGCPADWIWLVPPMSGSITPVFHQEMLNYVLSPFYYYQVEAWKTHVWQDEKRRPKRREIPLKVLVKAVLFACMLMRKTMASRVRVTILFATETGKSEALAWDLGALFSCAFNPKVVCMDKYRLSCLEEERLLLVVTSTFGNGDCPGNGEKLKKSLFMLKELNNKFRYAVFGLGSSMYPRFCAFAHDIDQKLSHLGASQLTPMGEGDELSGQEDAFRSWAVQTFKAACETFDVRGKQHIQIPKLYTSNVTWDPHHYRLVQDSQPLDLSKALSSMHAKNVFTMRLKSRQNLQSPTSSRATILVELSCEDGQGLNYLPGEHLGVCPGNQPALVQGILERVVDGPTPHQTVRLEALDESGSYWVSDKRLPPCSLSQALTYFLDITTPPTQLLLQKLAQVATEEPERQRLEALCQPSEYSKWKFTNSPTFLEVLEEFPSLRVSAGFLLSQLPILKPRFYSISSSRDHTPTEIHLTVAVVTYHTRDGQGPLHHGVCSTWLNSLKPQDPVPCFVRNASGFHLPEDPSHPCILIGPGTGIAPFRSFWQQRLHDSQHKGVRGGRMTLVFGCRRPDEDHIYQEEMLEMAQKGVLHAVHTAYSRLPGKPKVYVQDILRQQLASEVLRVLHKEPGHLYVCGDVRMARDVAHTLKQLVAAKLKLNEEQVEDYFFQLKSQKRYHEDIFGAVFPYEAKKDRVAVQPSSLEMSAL

With `CC(C)Cc1nc2nccnc2n1Cc1cc(=O)[nH]c2c(F)c(F)ccc12`, the EC50 in series [1] is 0.44 µM; in series [2], 0.3 µM; in series [3] it was 0.088 µM; in series [4], > 60 µM; in series [7], > 60 µM; in [8], > 100 µM. The half-life in [5] is 1.8 h; in series [13], 6 h. In series [6], this compound had a clearance of 6.1 mL/min/kg. For the same compound, the “inhibition (INH)” value in series [9] and in series [11] was < 50% throughout. The compound further gave an AUC in series [10] of 11000 ng·h/mL. Further, in series [12], the ED50 stood at 0.5 mg/kg. Further, the Vd in series [14] came out at 6.8 L/kg.

Turning to `O=c1cc(Cn2c(C3CCC3)nc3nccnc32)c2cccc(F)c2[nH]1`, the EC50 in [1] is 1.3 µM; in [2], 4.6 µM; in series [3], 0.19 µM; in series [4], > 60 µM; in series [7], > 60 µM; in [8] it was > 100 µM. Further, the values for the half-life in [5] and in series [13] were 3.1 h and 1.3 h, respectively. The compound also returned a clearance in series [6] of 5.9 mL/min/kg. Moreover, the “inhibition (INH)” value in series [9] and in series [11] was < 50% each time. In addition, the AUC in [10] amounted to 25000 ng·h/mL. In series [12], the ED50 came to 1.5 mg/kg. In addition, in series [14], the Vd turned out to be 0.47 L/kg.

`O=c1cc(Cn2c(C3CCC3)nc3nccnc32)c2ccc(F)c(F)c2[nH]1`: the EC50 in [1] is 0.43 µM; in series [2], 0.3 µM; in series [3] it was 0.091 µM; in series [4] it was > 38 µM; in series [7], > 100 µM; in [8] it was > 100 µM. Moreover, the half-life in series [5] is 2.3 h; in series [13], 2.1 h. For the same compound, in [6], the clearance was 4.5 mL/min/kg. In [15], the highest level (Cmax) was 15000 ng/mL. In addition, the “inhibition (INH)” value in series [9] and in [11] was < 50% throughout. Further, the ED50 in series [12] was found to be 1 mg/kg. The Vd in series [14] was 0.39 L/kg.

In the case of `O=c1cc(Cn2c(C3CC(F)(F)C3)nc3nccnc32)c2cccc(F)c2[nH]1`, the EC50 amounted to 3.3 µM in series [1]; 3 µM in series [2]; 0.22 µM in [3]; 27 µM in series [4]; 23 µM in [7]; 35 µM in series [8]. Also, the half-life in [5] was 2.3 h; in series [13], 4 h. The clearance in series [6] worked out at 6.2 mL/min/kg. Also, the Cmax in [15] was found to be 8800 ng/mL. Further, in [10], the exposure (AUC) stood at 15000 ng·h/mL. The “inhibition (INH)” value in [11] is < 50%. Moreover, the ED50 in series [12] is 3 mg/kg. In [14], the Vd was determined as 0.67 L/kg.

As to `CC(C)Cc1nc2ccccc2n1Cc1cc(=O)[nH]c2c(F)c(F)ccc12`, the EC50 in series [1] was determined as 3.1 µM; in [2], 0.69 µM; in series [3], 0.38 µM. Also, the half-life in [5] was 5.2 h; in series [13], 1.7 h. Further, the clearance in series [6] was 12 mL/min/kg. For the same compound, the concentration in [15] peaked (Cmax) at 8700 ng/mL. Moreover, in series [10], the AUC was 13300 ng·h/mL. For the same compound, the Vd in [14] amounted to 1.1 L/kg.
